In brackets after ≈: the same amount, converted by molar mass. Activity calls are given as the source filed them. No cut-off for these calls is given here.
What was measured:
Candida tropicalis [1] = test: Antifungal activity against Candida tropicalis IAM 4965 assessed as concentration required to 50% growth inhibition using alamar blue staining after 18 to 72 hrs by microdilution method; assay type: functional
In short: (§1)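 Serial broth microdilution in RPMI 1640 with 0.165 M MOPS. Inoculum was 1×10³–1×10⁴ cells/mL and incubation ran 18–72 h, both set per strain by growth rate, at 30 °C. MIC-2 is the lowest drug concentration giving 50% growth inhibition versus a drug-free control.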

Saccharomyces cerevisiae = test: Antifungal activity against Saccharomyces cerevisiae YPH500 assessed as concentration required to 50% growth inhibition using alamar blue staining after 18 to 72 hrs by microdilution method; assay type: functional; in short: as §1
Pichia kudriavzevii [2] = test: Antifungal activity against Candida krusei ATCC 44507 assessed as concentration required to 80% growth inhibition using alamar blue staining after 18 to 72 hrs by microdilution method; assay type: functional
In short: (§2)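 Serial dilution in YPD medium (1% yeast extract, 2% peptone, […]), incubated at 37 °C. Inoculum was 1×10³–1×10⁴ cells/mL and incubation 18–72 h, both chosen per strain. MIC-1 is the lowest concentration giving 80% inhibition relative to a drug-free control.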

Pichia kudriavzevii [3] = test: Antifungal activity against Candida krusei ATCC 44507 assessed as concentration required to 50% growth inhibition using alamar blue staining after 18 to 72 hrs by microdilution method; assay type: functional; in short: as §1
Candida tropicalis [4] = test: Antifungal activity against Candida tropicalis ATCC 44508 assessed as concentration required to 80% growth inhibition using alamar blue staining after 18 to 72 hrs by microdilution method; assay type: functional; in short: as §2
Candida albicans [5] = test: Antifungal activity against FLCZ-susceptible Candida albicans ATCC 90028 assessed as concentration required to 80% growth inhibition using alamar blue staining after 18 to 72 hrs by microdilution method; assay type: functional
In short: (§3)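 Serial broth microdilution in YPD medium (1% yeast extract, 2% peptone, […]). Starting cell density (1 × 10³–1 × 10⁴ cells/mL) and incubation time (18–72 h) were set per strain by growth speed. MIC-1 is the lowest drug concentration giving 80% growth inhibition relative to the drug-free control.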

Candida albicans [6] = test: Antifungal activity against Candida albicans ATCC 24433 assessed as concentration required to 50% growth inhibition using alamar blue staining after 18 to 72 hrs by microdilution method; assay type: functional; in short: as §1
Nakaseomyces glabratus [7] = test: Antifungal activity against Candida glabrata ATCC 48435 assessed as concentration required to 50% growth inhibition using alamar blue staining after 18 to 72 hrs by microdilution method; assay type: functional; in short: as §1
[8] = Solubility in water at pH 6.8; assay type: physicochemical
Candida albicans [9] = test: Antifungal activity against FLCZ-resistant Candida albicans ATCC MYA-573 assessed as concentration required to 80% growth inhibition using alamar blue staining after 18 to 72 hrs by microdilution method; assay type: functional; in short: as §3
Nakaseomyces glabratus [10] = test: Antifungal activity against Candida glabrata ATCC 48435 assessed as concentration required to 80% growth inhibition using alamar blue staining after 18 to 72 hrs by microdilution method; assay type: functional; in short: as §2
[11] = Octanol-phosphate buffer partition coefficient, log D of the compound at pH 7.4; assay type: physicochemical
In short: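 Compound was shaken 30 min in equal volumes of n-octanol and phosphate-buffered saline at pH 7.4, then centrifuged at 3000 rpm for 10 min. Each layer was assayed by LC/MS, and log D was taken from the partition ratio.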

[12] = Metabolic stability in human liver microsomes at 1 uM after 30 mins; assay type: ADME, Microsome; conditions: read-out: Stability
In short: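 Compound was preincubated with human liver microsomes (0.5 mg/mL protein) in sodium phosphate buffer pH 7.4 for 20 min at 37 °C. NADPH started the reaction, and MeOH stopped it after 30 min. Samples were centrifuged at 4 °C, and parent loss was quantified by LC/MS/MS.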

Candida albicans [13] = test: Antifungal activity against FLCZ-susceptible Candida albicans ATCC 90028 assessed as reduction of mannan level up to 4 ug/ml after 3 hrs by [14C]-glucose incorporation assay; assay type: functional, organism-based
In short: (§4)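 Exponentially growing cells were suspended in RPMI 1640 to about 0.7 A595, then drug (0–4 µg/mL) and [14C]-glucose were added. Incubation was 3 h at 30 °C with occasional shaking. Cells were heated in 3% NaOH at 80 °C for 1 h. Mannan was taken from the supernatant by Fehling's reaction, and the insoluble residue was digested overnight with Zymolyase 100T. β-1,3-glucan counts were obtained as glucan minus β-1,6-glucan.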

Candida albicans [14] = test: Antifungal activity against FLCZ-susceptible Candida albicans ATCC 90028 assessed as reduction of chitin level up to 4 ug/ml after 3 hrs by [14C]-glucose incorporation assay; assay type: functional, organism-based; in short: as §4
Candida albicans [15] = test: Antifungal activity against FLCZ-susceptible Candida albicans ATCC 90028 assessed as reduction of beta-1,3-glucan level up to 4 ug/ml after 3 hrs by [14C]-glucose incorporation assay; assay type: functional, organism-based; in short: as §4
Candida albicans [16] = test: Antifungal activity against FLCZ-susceptible Candida albicans ATCC 90028 assessed as reduction of beta-1,6-glucan level after 3 hrs by [14C]-glucose incorporation assay; assay type: functional, organism-based
In short: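 Exponentially growing cells suspended in RPMI 1640 to absorbance ~0.7 at 595 nm; drug and [14C]-glucose added, incubated 30 °C with occasional shaking. After 3 h, cells heated in 3% NaOH at 80 °C for 1 h; mannan taken from supernatant by Fehling's reaction; insoluble residue digested with Zymolyase 100T overnight; radioactivity per fraction measured. Tested 0.016–4 µg/mL.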

Structure (SMILES)	MIC (Candida tropicalis [1])	MIC (Saccharomyces cerevisiae)	MIC (Pichia kudriavzevii [2])	MIC (Pichia kudriavzevii [3])	MIC (Candida tropicalis [4]; read-out: MIC)	MIC (Candida albicans [5])	MIC (Candida albicans [6])	MIC (Nakaseomyces glabratus [7])	solubility [8]	MIC (Candida albicans [9])	MIC (Nakaseomyces glabratus [10])	logD [11]	remaining at 0.5 h, 1 µM [12]	MIC (Candida tropicalis [4])	Activity (Candida albicans [13])	Activity (Candida albicans [14])	Activity (Candida albicans [15])	Activity (Candida albicans [16])
OC(Cn1cncn1)(Cn1cncn1)c1ccc(F)cc1F [FLUCONAZOLE]	0.25 µg/mL (≈ 0.816 µM)	4 µg/mL (≈ 13.1 µM)	32 µg/mL (≈ 104 µM)	16 µg/mL (≈ 52.2 µM)	0.5 µg/mL (≈ 1.63 µM)	0.25 µg/mL (≈ 0.816 µM)	0.25 µg/mL (≈ 0.816 µM)	2 µg/mL (≈ 6.53 µM)	> 2000 µg/mL	> 128 µg/mL	16 µg/mL (≈ 52.2 µM)	–	–	–	–	–	–	–
Cc1nc2c(C#N)c(C)c(-c3ccccc3)c(N3CC[C@H](N(C)C)C3)c2o1	–	–	4 µg/mL (≈ 11.1 µM)	–	0.25 µg/mL (≈ 0.694 µM)	2 µg/mL (≈ 5.55 µM)	–	–	120 µg/mL (≈ 333 µM)	2 µg/mL (≈ 5.55 µM)	0.25 µg/mL (≈ 0.694 µM)	3.3	–	–	–	–	–	–
Cc1c(-c2ccccc2)c(N2CC[C@H](N(C)C)C2)c2oc(C3CCCC3)nc2c1C#N	–	–	2 µg/mL (≈ 4.82 µM)	–	0.063 µg/mL (≈ 0.152 µM)	0.125 µg/mL (≈ 0.302 µM)	–	–	< 2 µg/mL	0.125 µg/mL (≈ 0.302 µM)	0.032 µg/mL (≈ 0.0772 µM)	4.9	–	–	–	–	–	–
Cc1c(-c2ccccc2)c(N2CC[C@H](N(C)C)C2)c2oc(C3CC3)nc2c1C#N	–	–	0.125 µg/mL (≈ 0.323 µM)	–	0.032 µg/mL (≈ 0.0828 µM)	0.063 µg/mL (≈ 0.163 µM)	–	–	10 µg/mL (≈ 25.9 µM)	0.063 µg/mL (≈ 0.163 µM)	0.032 µg/mL (≈ 0.0828 µM)	3.9	–	–	–	–	–	–
Cc1c(C#N)c2c(c(N3CC[C@H](N(C)C)C3)c1-c1ccccc1)OCC(C(C)(C)C)=N2	16 µg/mL (≈ 38.4 µM)	8 µg/mL (≈ 19.2 µM)	–	> 16 µg/mL	–	–	> 16 µg/mL	8 µg/mL (≈ 19.2 µM)	56 µg/mL (≈ 134 µM)	–	–	4.4	–	–	–	–	–	–
Cc1c(-c2ccccc2)c(N2CC[C@H](N(C)C)C2)n2c(nc3ccccc32)c1C#N	0.25 µg/mL (≈ 0.632 µM)	0.004 µg/mL (≈ 0.0101 µM)	–	0.125 µg/mL (≈ 0.316 µM)	–	–	> 4 µg/mL	0.063 µg/mL (≈ 0.159 µM)	5 µg/mL (≈ 12.6 µM)	–	–	–	–	–	–	–	–	–
CN(C)[C@H]1CCN(c2c(-c3ccccc3)cc(C#N)c3oc(C(C)(C)C)nc23)C1	> 4 µg/mL	4 µg/mL (≈ 10.3 µM)	–	> 16 µg/mL	–	–	> 4 µg/mL	> 4 µg/mL	–	–	–	–	–	–	–	–	–	–
Cc1c(-c2ccccc2)c(N2CC[C@H](N(C)C)C2)n2nc(C(C)(C)C)nc2c1C#N	0.25 µg/mL (≈ 0.621 µM)	0.063 µg/mL (≈ 0.157 µM)	8 µg/mL (≈ 19.9 µM)	> 4 µg/mL	0.125 µg/mL (≈ 0.311 µM)	0.25 µg/mL (≈ 0.621 µM)	> 4 µg/mL	0.063 µg/mL (≈ 0.157 µM)	–	0.5 µg/mL (≈ 1.24 µM)	0.125 µg/mL (≈ 0.311 µM)	–	9%	–	–	–	–	–
Cc1c(-c2ccccc2)c(N2CC[C@H](N(C)C)C2)c2oc(N)nc2c1C#N	–	–	2 µg/mL (≈ 5.53 µM)	–	0.5 µg/mL (≈ 1.38 µM)	1 µg/mL (≈ 2.77 µM)	–	–	18 µg/mL (≈ 49.8 µM)	2 µg/mL (≈ 5.53 µM)	0.125 µg/mL (≈ 0.346 µM)	3.3	–	–	–	–	–	–
Cc1c(-c2ccccc2)c(N2CC[C@H](N(C)C)C2)c2oc(C3=CCCC3)nc2c1C#N	–	–	16 µg/mL (≈ 38.8 µM)	–	1 µg/mL (≈ 2.42 µM)	4 µg/mL (≈ 9.7 µM)	–	–	< 2 µg/mL	4 µg/mL (≈ 9.7 µM)	0.5 µg/mL (≈ 1.21 µM)	5.2	–	–	–	–	–	–
CN(C)[C@H]1CCN(c2c(-c3ccccc3)cc(C#N)c3oc(C(C)(C)C)cc23)C1	4 µg/mL (≈ 10.3 µM)	2 µg/mL (≈ 5.16 µM)	–	> 4 µg/mL	–	–	> 4 µg/mL	> 4 µg/mL	< 2 µg/mL	–	–	5.4	20%	–	–	–	–	–
Cc1c(-c2ccccc2)c(N2CC[C@H](N(C)C)C2)c2oc(C3CCC3)nc2c1C#N	–	–	0.5 µg/mL (≈ 1.25 µM)	–	–	0.063 µg/mL (≈ 0.157 µM)	–	–	7 µg/mL (≈ 17.5 µM)	0.125 µg/mL (≈ 0.312 µM)	–	4.5	–	< 0.016 µg/mL	–	–	–	–
CN(C)[C@H]1CCN(c2c(-c3ccccc3)cc(C#N)c3nc(C(C)(C)C)oc23)C1	0.5 µg/mL (≈ 1.29 µM)	0.25 µg/mL (≈ 0.643 µM)	–	16 µg/mL (≈ 41.2 µM)	–	–	16 µg/mL (≈ 41.2 µM)	0.25 µg/mL (≈ 0.643 µM)	16 µg/mL (≈ 41.2 µM)	–	–	3.8	8%	–	–	–	–	–
Cc1c(-c2ccccc2)c(N2CC[C@H](N(C)C)C2)c2[nH]c(C(C)(C)C)nc2c1C#N	2 µg/mL (≈ 4.98 µM)	0.5 µg/mL (≈ 1.25 µM)	–	> 16 µg/mL	–	–	4 µg/mL (≈ 9.96 µM)	0.5 µg/mL (≈ 1.25 µM)	8 µg/mL (≈ 19.9 µM)	–	–	4.7	21%	–	–	–	–	–
CN(C)[C@H]1CCN(c2c(-c3ccccc3)c3c(c4nc(C5CC5)oc24)C(=O)OC3)C1	–	–	2 µg/mL (≈ 4.96 µM)	–	0.25 µg/mL (≈ 0.62 µM)	1 µg/mL (≈ 2.48 µM)	–	–	310 µg/mL (≈ 768 µM)	1 µg/mL (≈ 2.48 µM)	0.25 µg/mL (≈ 0.62 µM)	2.6	–	–	–	–	–	–
Cc1c(-c2ccccc2)c(N2CC[C@H](N(C)C)C2)c2oc(C(C)(C)C)nc2c1C#N.Cl	0.063 µg/mL	≤ 0.016 µg/mL	2 µg/mL	4 µg/mL	0.032 µg/mL	0.063 µg/mL	4 µg/mL	≤ 0.016 µg/mL	5 µg/mL	0.125 µg/mL	0.063 µg/mL	4.6	6%	–	–	–	–	–
CN[C@H]1CCN(c2c(-c3ccccc3)c(C)c(C#N)c3nc(C(C)(C)C)oc23)C1.Cl	0.25 µg/mL	0.125 µg/mL	> 4 µg/mL	> 16 µg/mL	0.063 µg/mL	0.25 µg/mL	16 µg/mL	0.125 µg/mL	120 µg/mL	0.25 µg/mL	0.125 µg/mL	3.4	54%	–	inactive	inactive	inactive	Dose-dependent effect

— ChEMBL document CHEMBL1268918, “1,3-Benzoxazole-4-carbonitrile as a novel antifungal scaffold of β-1,6-glucan synthesis inhibitors” (Bioorg Med Chem, 2010)
